# Active and inactive are the calls of the source.
# System: not listed separately
# Assay: Activation of alpha-galactosidase using 4-MU-alpha-galactose as substrate
row,Structure (SMILES),Activity
1,CC(=O)c1ccc(NC(=O)c2cnn3c(C)cc(C)nc23)cc1,inactive
2,Cc1cc(-c2ccccc2)n2ncc(C(=O)Nc3ccccc3Sc3ccccc3)c2n1,inactive
3,CC(=O)c1cccc(NC(=O)c2cnn3c(C)cc(C)nc23)c1,inactive
4,Cc1cc(C)n2ncc(C(=O)N[C@H]3CC[C@H](C(C)(C)C)CC3)c2n1,inactive
5,Cc1cc(-c2ccccc2)nc2c(C(=O)Nc3ccc4c(c3)CCC4)cnn12,inactive
6,Cc1cc(C)n2ncc(C(=O)NC(C)C)c2n1,inactive
7,Cc1cc(-c2ccccc2)n2ncc(C(=O)Nc3ccc(Cl)c(Cl)c3)c2n1,inactive
8,COc1ccc(NC(=O)c2cnn3c(C)cc(C)nc23)cc1Cl,inactive
9,Cc1cc(C)n2ncc(C(=O)Nc3cccc(C(F)(F)F)c3)c2n1,inactive
10,Cc1cc(C)n2ncc(C(=O)Nc3ccc4c(c3)CCC4)c2n1,inactive
11,COc1ccc(NC(=O)c2cnn3c(-c4ccccc4)cc(C)nc23)cc1,inactive
12,Cc1cc(C)n2ncc(C(=O)Nc3ccc(S(C)(=O)=O)cc3)c2n1,inactive
13,Cc1cc(C)n2ncc(C(=O)N3CCCC3)c2n1,inactive
14,Cc1cc(C)n2ncc(C(=O)N[C@H]3CC[C@@H](C(C)(C)C)CC3)c2n1,inactive
15,CC(=O)Nc1cccc(NC(=O)c2cnn3c(C)cc(C)nc23)c1,inactive
16,COc1ccc(NC(=O)c2cnn3c(C)cc(C)nc23)cc1F,inactive
17,Cc1cc(C)n2ncc(C(=O)Nc3cc(Cl)cc(Cl)c3)c2n1,inactive
18,Cc1cc(C)n2ncc(C(=O)NCC(C)C)c2n1,inactive
19,Cc1ccc(NC(=O)c2cnn3c(C)cc(C)nc23)cc1,inactive
20,Cc1cc(C)n2ncc(C(=O)Nc3ccc4c(c3)OCO4)c2n1,inactive
21,CCc1ccc(NC(=O)c2cnn3c(C)cc(-c4ccccc4)nc23)cc1,inactive
22,COc1ccc(NC(=O)c2cnn3c(C)cc(C)nc23)cc1OC,inactive
23,Cc1ccc(NC(=O)c2cnn3c(C)cc(C)nc23)c(C)c1,inactive
24,Cc1cc(C)n2ncc(C(=O)NCc3ccccc3)c2n1,inactive

row,Structure (SMILES),Activity
1,Cc1cccc(NC(=O)c2cnn3c(C)cc(C)nc23)c1,inactive
2,Cc1cc(C)n2ncc(C(=O)Nc3ccccc3)c2n1,inactive
3,O=C(Nc1ccccc1Sc1ccccc1)c1cnn2c(C(F)(F)F)cc(C3CC3)nc12,inactive
4,Cc1cc(C)n2ncc(C(=O)Nc3ccccc3C)c2n1,inactive
5,Cc1ccc(NC(=O)c2cnn3c(-c4ccccc4)cc(C)nc23)cc1,inactive
6,COc1ccc(NC(=O)c2cnn3c(C)cc(C)nc23)cc1,inactive
7,CC(=O)Nc1ccc(NC(=O)c2cnn3c(C)cc(C)nc23)cc1,inactive
8,COc1cc(NC(=O)c2cnn3c(C)cc(C)nc23)cc(OC)c1OC,inactive
9,O=C(Nc1ccc2c(c1)CCC2)c1cnn2c(C(F)F)cc(C3CC3)nc12,inactive
10,CCc1ccc(NC(=O)c2cnn3c(C)cc(C)nc23)cc1,inactive
11,Cc1cc(C)n2ncc(C(=O)NC3CCCCC3)c2n1,inactive
12,Cc1cc(-c2ccccc2)nc2c(C(=O)Nc3ccc(Cl)c(Cl)c3)cnn12,inactive
13,Cc1cc(C)n2ncc(C(=O)Nc3ccncc3)c2n1,inactive
14,Cc1cc(C)n2ncc(C(=O)Nc3ccc4c(c3)OCCO4)c2n1,inactive
15,CNC(=O)c1cnn2c(C)cc(C)nc12,inactive
16,Cc1cc(C)n2ncc(C(=O)NCc3ccco3)c2n1,inactive
17,Cc1cc(C)n2ncc(C(=O)Nc3ccc(C)c(C)c3)c2n1,inactive
18,Cc1cc(C)n2ncc(C(=O)Nc3ccccc3Sc3ccccc3)c2n1,inactive
19,Cc1cc(C)n2ncc(C(=O)Nc3cccc(C#N)c3)c2n1,inactive
20,Cc1cc(C)n2ncc(C(=O)Nc3ccc(C#N)cc3)c2n1,inactive
21,Cc1cc(C)n2ncc(C(=O)Nc3ccc(C(C)(C)C)cc3)c2n1,inactive
22,O=C(NC1CCCCC1)c1cnn2c(C(F)F)cc(C3CC3)nc12,inactive
23,CCc1ccc(NC(=O)c2cnn3c(C(F)F)cc(C4CC4)nc23)cc1,inactive

# System: T1, Lysosomal acid glucosylceramidase (Homo sapiens), P04062 [N409S]
# T1 sequence (whole entry): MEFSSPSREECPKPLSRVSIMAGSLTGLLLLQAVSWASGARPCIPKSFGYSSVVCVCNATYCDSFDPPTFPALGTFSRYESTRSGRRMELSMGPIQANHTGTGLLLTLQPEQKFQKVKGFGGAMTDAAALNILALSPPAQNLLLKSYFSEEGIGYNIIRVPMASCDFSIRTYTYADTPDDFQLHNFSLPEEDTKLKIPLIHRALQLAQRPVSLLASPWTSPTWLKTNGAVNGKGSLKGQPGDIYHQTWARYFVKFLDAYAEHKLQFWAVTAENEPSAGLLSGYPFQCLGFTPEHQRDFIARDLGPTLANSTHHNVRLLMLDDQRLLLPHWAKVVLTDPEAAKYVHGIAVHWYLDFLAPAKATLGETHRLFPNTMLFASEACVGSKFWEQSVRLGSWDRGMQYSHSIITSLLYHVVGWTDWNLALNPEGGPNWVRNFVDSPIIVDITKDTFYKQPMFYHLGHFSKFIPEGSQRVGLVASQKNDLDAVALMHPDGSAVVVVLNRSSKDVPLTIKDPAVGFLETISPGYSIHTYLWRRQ
# Assay: Activation of glucocerebrosidase N370S mutant in Gaucher patient spleen homogenates using 4-methylumbelliferone-Glc as substrate assessed as half-maximal activation concentration incubated for 5 mins prior to substrate addition measured after 30 to 45 mins by fluorimetric analysis
# Format: tissue-based
# Procedure, shortened: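 Spleen homogenate (27 μg final) in pH 5 citrate/phosphate buffer with KCl, NaCl, MgCl₂ and 0.01% Tween-20. Compound was titrated 0.5 nM to 58 μM and preincubated 5 min at room temperature. Reaction used 1 mM 4MU-Glc for 30−45 min at 37 °C and was stopped with NaOH/glycine pH 10. Read-out was fluorescence at Ex 365/Em 440 nm. AC₅₀ is the average of N = 2.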
row,Structure (SMILES),Activity
1,CC(=O)c1ccc(NC(=O)c2cnn3c(C)cc(C)nc23)cc1,163 µM
2,Cc1cc(-c2ccccc2)n2ncc(C(=O)Nc3ccccc3Sc3ccccc3)c2n1,inactive
3,CC(=O)c1cccc(NC(=O)c2cnn3c(C)cc(C)nc23)c1,32.6 µM
4,Cc1cc(C)n2ncc(C(=O)N[C@H]3CC[C@H](C(C)(C)C)CC3)c2n1,4.11 µM
5,Cc1cc(-c2ccccc2)nc2c(C(=O)Nc3ccc4c(c3)CCC4)cnn12,8.19 µM
6,Cc1cc(C)n2ncc(C(=O)NC(C)C)c2n1,inactive
7,Cc1cc(-c2ccccc2)n2ncc(C(=O)Nc3ccc(Cl)c(Cl)c3)c2n1,inactive
8,COc1ccc(NC(=O)c2cnn3c(C)cc(C)nc23)cc1Cl,2.06 µM
9,Cc1cc(C)n2ncc(C(=O)Nc3cccc(C(F)(F)F)c3)c2n1,41.1 µM
10,Cc1cc(C)n2ncc(C(=O)Nc3ccc4c(c3)CCC4)c2n1,2.59 µM
11,COc1ccc(NC(=O)c2cnn3c(-c4ccccc4)cc(C)nc23)cc1,inactive
12,Cc1cc(C)n2ncc(C(=O)Nc3ccc(S(C)(=O)=O)cc3)c2n1,inactive
13,Cc1cc(C)n2ncc(C(=O)N3CCCC3)c2n1,inactive
14,Cc1cc(C)n2ncc(C(=O)N[C@H]3CC[C@@H](C(C)(C)C)CC3)c2n1,25.9 µM
15,CC(=O)Nc1cccc(NC(=O)c2cnn3c(C)cc(C)nc23)c1,inactive
16,COc1ccc(NC(=O)c2cnn3c(C)cc(C)nc23)cc1F,1.46 µM
17,Cc1cc(C)n2ncc(C(=O)Nc3cc(Cl)cc(Cl)c3)c2n1,25.9 µM
18,Cc1cc(C)n2ncc(C(=O)NCC(C)C)c2n1,32.6 µM
19,Cc1ccc(NC(=O)c2cnn3c(C)cc(C)nc23)cc1,1.63 µM
20,Cc1cc(C)n2ncc(C(=O)Nc3ccc4c(c3)OCO4)c2n1,6.51 µM
21,CCc1ccc(NC(=O)c2cnn3c(C)cc(-c4ccccc4)nc23)cc1,12.9 µM

row,Structure (SMILES),Activity
1,COc1ccc(NC(=O)c2cnn3c(C)cc(C)nc23)cc1OC,inactive
2,Cc1ccc(NC(=O)c2cnn3c(C)cc(C)nc23)c(C)c1,13 µM
3,Cc1cc(C)n2ncc(C(=O)NCc3ccccc3)c2n1,51.7 µM
4,Cc1cccc(NC(=O)c2cnn3c(C)cc(C)nc23)c1,6.51 µM
5,Cc1cc(C)n2ncc(C(=O)Nc3ccccc3)c2n1,8.19 µM
6,Cc1cc(C)n2ncc(C(=O)Nc3ccccc3C)c2n1,16.3 µM
7,Cc1ccc(NC(=O)c2cnn3c(-c4ccccc4)cc(C)nc23)cc1,inactive
8,COc1ccc(NC(=O)c2cnn3c(C)cc(C)nc23)cc1,8.19 µM
9,CC(=O)Nc1ccc(NC(=O)c2cnn3c(C)cc(C)nc23)cc1,inactive
10,COc1cc(NC(=O)c2cnn3c(C)cc(C)nc23)cc(OC)c1OC,inactive
11,CCc1ccc(NC(=O)c2cnn3c(C)cc(C)nc23)cc1,3.26 µM
12,Cc1cc(C)n2ncc(C(=O)NC3CCCCC3)c2n1,10.3 µM
13,Cc1cc(C)n2ncc(C(=O)Nc3ccncc3)c2n1,inactive
14,Cc1cc(C)n2ncc(C(=O)Nc3ccc4c(c3)OCCO4)c2n1,10.3 µM
15,CNC(=O)c1cnn2c(C)cc(C)nc12,inactive
16,Cc1cc(C)n2ncc(C(=O)NCc3ccco3)c2n1,51.7 µM
17,Cc1cc(C)n2ncc(C(=O)Nc3ccc(C)c(C)c3)c2n1,1.46 µM
18,Cc1cc(C)n2ncc(C(=O)Nc3ccccc3Sc3ccccc3)c2n1,18.3 µM
19,Cc1cc(C)n2ncc(C(=O)Nc3cccc(C#N)c3)c2n1,inactive
20,Cc1cc(C)n2ncc(C(=O)Nc3ccc(C#N)cc3)c2n1,20.6 µM
21,Cc1cc(C)n2ncc(C(=O)Nc3ccc(C(C)(C)C)cc3)c2n1,2.31 µM

# Biological target: Lysosomal alpha-glucosidase (Homo sapiens) (UniProt P10253)
# Assay: Activation of alpha-glucosidase using 4-MU-alpha-glucose as substrate
row,Structure (SMILES),Activity
1,CC(=O)c1ccc(NC(=O)c2cnn3c(C)cc(C)nc23)cc1,inactive
2,Cc1cc(-c2ccccc2)n2ncc(C(=O)Nc3ccccc3Sc3ccccc3)c2n1,inactive
3,CC(=O)c1cccc(NC(=O)c2cnn3c(C)cc(C)nc23)c1,inactive
4,Cc1cc(C)n2ncc(C(=O)N[C@H]3CC[C@H](C(C)(C)C)CC3)c2n1,inactive
5,Cc1cc(-c2ccccc2)nc2c(C(=O)Nc3ccc4c(c3)CCC4)cnn12,inactive
6,Cc1cc(C)n2ncc(C(=O)NC(C)C)c2n1,inactive
7,Cc1cc(-c2ccccc2)n2ncc(C(=O)Nc3ccc(Cl)c(Cl)c3)c2n1,inactive
8,COc1ccc(NC(=O)c2cnn3c(C)cc(C)nc23)cc1Cl,inactive
9,Cc1cc(C)n2ncc(C(=O)Nc3cccc(C(F)(F)F)c3)c2n1,inactive
10,Cc1cc(C)n2ncc(C(=O)Nc3ccc4c(c3)CCC4)c2n1,inactive
11,COc1ccc(NC(=O)c2cnn3c(-c4ccccc4)cc(C)nc23)cc1,inactive
12,Cc1cc(C)n2ncc(C(=O)Nc3ccc(S(C)(=O)=O)cc3)c2n1,inactive
13,Cc1cc(C)n2ncc(C(=O)N3CCCC3)c2n1,inactive
14,Cc1cc(C)n2ncc(C(=O)N[C@H]3CC[C@@H](C(C)(C)C)CC3)c2n1,inactive
15,CC(=O)Nc1cccc(NC(=O)c2cnn3c(C)cc(C)nc23)c1,inactive
16,COc1ccc(NC(=O)c2cnn3c(C)cc(C)nc23)cc1F,inactive
17,Cc1cc(C)n2ncc(C(=O)Nc3cc(Cl)cc(Cl)c3)c2n1,inactive
18,Cc1cc(C)n2ncc(C(=O)NCC(C)C)c2n1,inactive
19,Cc1ccc(NC(=O)c2cnn3c(C)cc(C)nc23)cc1,inactive
20,Cc1cc(C)n2ncc(C(=O)Nc3ccc4c(c3)OCO4)c2n1,inactive
21,CCc1ccc(NC(=O)c2cnn3c(C)cc(-c4ccccc4)nc23)cc1,inactive
22,COc1ccc(NC(=O)c2cnn3c(C)cc(C)nc23)cc1OC,inactive
23,Cc1ccc(NC(=O)c2cnn3c(C)cc(C)nc23)c(C)c1,inactive
24,Cc1cc(C)n2ncc(C(=O)NCc3ccccc3)c2n1,inactive

row,Structure (SMILES),Activity
1,Cc1cccc(NC(=O)c2cnn3c(C)cc(C)nc23)c1,inactive
2,Cc1cc(C)n2ncc(C(=O)Nc3ccccc3)c2n1,inactive
3,O=C(Nc1ccccc1Sc1ccccc1)c1cnn2c(C(F)(F)F)cc(C3CC3)nc12,inactive
4,Cc1cc(C)n2ncc(C(=O)Nc3ccccc3C)c2n1,inactive
5,Cc1ccc(NC(=O)c2cnn3c(-c4ccccc4)cc(C)nc23)cc1,inactive
6,COc1ccc(NC(=O)c2cnn3c(C)cc(C)nc23)cc1,inactive
7,CC(=O)Nc1ccc(NC(=O)c2cnn3c(C)cc(C)nc23)cc1,inactive
8,COc1cc(NC(=O)c2cnn3c(C)cc(C)nc23)cc(OC)c1OC,inactive
9,O=C(Nc1ccc2c(c1)CCC2)c1cnn2c(C(F)F)cc(C3CC3)nc12,inactive
10,CCc1ccc(NC(=O)c2cnn3c(C)cc(C)nc23)cc1,inactive
11,Cc1cc(C)n2ncc(C(=O)NC3CCCCC3)c2n1,inactive
12,Cc1cc(-c2ccccc2)nc2c(C(=O)Nc3ccc(Cl)c(Cl)c3)cnn12,inactive
13,Cc1cc(C)n2ncc(C(=O)Nc3ccncc3)c2n1,inactive
14,Cc1cc(C)n2ncc(C(=O)Nc3ccc4c(c3)OCCO4)c2n1,inactive
15,CNC(=O)c1cnn2c(C)cc(C)nc12,inactive
16,Cc1cc(C)n2ncc(C(=O)NCc3ccco3)c2n1,inactive
17,Cc1cc(C)n2ncc(C(=O)Nc3ccc(C)c(C)c3)c2n1,inactive
18,Cc1cc(C)n2ncc(C(=O)Nc3ccccc3Sc3ccccc3)c2n1,inactive
19,Cc1cc(C)n2ncc(C(=O)Nc3cccc(C#N)c3)c2n1,inactive
20,Cc1cc(C)n2ncc(C(=O)Nc3ccc(C#N)cc3)c2n1,inactive
21,Cc1cc(C)n2ncc(C(=O)Nc3ccc(C(C)(C)C)cc3)c2n1,inactive
22,O=C(NC1CCCCC1)c1cnn2c(C(F)F)cc(C3CC3)nc12,inactive
23,CCc1ccc(NC(=O)c2cnn3c(C(F)F)cc(C4CC4)nc23)cc1,inactive

# From ChEMBL document CHEMBL2169863, “Discovery, structure-activity relationship, and biological evaluation of noninhibitory small molecule chaperones of glucocerebrosidase” (J Med Chem, 2012)
